ChEMBL document CHEMBL1128446, “Pyrazinoic acid esters with broad spectrum in vitro antimycobacterial activity” (1995)
Values after ≈ are worked out from the molar mass of the structure shown.

How the values were obtained:
Type in all cases: functional
[1] = test system: Mycobacterium tuberculosis; assay: Minimum Inhibitory Concentration against Mycobacterium tuberculosis ATCC 27294; settings: Mycobacterium tuberculosis, ATCC 27294; read-out: MIC
Method in brief: (§1)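 Broth macrodilution in tubes of modified Middlebrook 7H10 broth (agar and malachite green omitted) with 10% OADC and 0.05% Tween 80 at pH 5.8. Cultures were grown 3 days at 37 °C on a rotary shaker, then diluted with 7H10 broth to 1 Klett unit/mL. Stocks were made in water or DMSO and filter-sterilised; 2-fold serial dilutions were tested. Tubes shaken 7–10 days at 37 °C, with a drug-free control. MIC = lowest concentration (μg/mL) with no visible turbidity.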

Mycobacterium kansasii = assay: Minimum Inhibitory Concentration against clinical isolates of Mycobacterium kansasii S
Method in brief: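 Grown 3 days at 37 °C on a rotary shaker in modified Middlebrook 7H10 broth (agar and malachite green omitted) with 10% OADC and 0.05% Tween 80. Diluted to 1 Klett unit/mL. Tubes held serial 2-fold dilutions in 7H10 broth at pH 5.8, from stocks in water or DMSO, and were shaken at 37 °C for 7–10 days with a drug-free control. MIC was the lowest concentration with no visible turbidity.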

[2] = test system: Mycobacterium tuberculosis; assay: Minimum Inhibitory Concentration against Mycobacterium tuberculosis ATCC 35801; method in brief: as §1
Mycobacterium avium [3] = assay: Minimum Inhibitory Concentration against clinical isolates of Mycobacterium avium complex ATCC 49601; method in brief: as §1
Mycobacterium avium [4] = assay: Minimum Inhibitory Concentration in clinical isolates against Mycobacterium avium complex 101; method in brief: as §1

Compound	MIC [1] [µg/mL]	MIC (Mycobacterium kansasii) [µg/mL]	MIC [2] [µg/mL]	MIC (Mycobacterium avium [3]) [µg/mL]	MIC (Mycobacterium avium [4]) [µg/mL]
CCCCC(OC(=O)c1cnc(Cl)cn1)c1ccccc1 (stereo not given)	4 (≈ 13.1 µM)	1 (≈ 3.28 µM)	2 (≈ 6.56 µM)	64 (≈ 210 µM)	128 (≈ 420 µM)
CCCCCCCCCCOC(=O)c1cnccn1	0.5 (≈ 1.89 µM)	0.25 (≈ 0.946 µM)	0.25 (≈ 0.946 µM)	8 (≈ 30.3 µM)	32 (≈ 121 µM)
CCCCOC(=O)c1cnc(Cl)cn1	0.25 (≈ 1.16 µM)	< 1	0.5 (≈ 2.33 µM)	128 (≈ 596 µM)	64 (≈ 298 µM)
CCCCCCCCCCOC(=O)c1cnc(Cl)cn1	0.5 (≈ 1.67 µM)	0.5 (≈ 1.67 µM)	0.25 (≈ 0.837 µM)	16 (≈ 53.5 µM)	32 (≈ 107 µM)
O=C(OCCc1ccc(Cl)cc1)c1cnc(Cl)cn1	2 (≈ 6.73 µM)	0.5 (≈ 1.68 µM)	32 (≈ 108 µM)	8 (≈ 26.9 µM)	16 (≈ 53.8 µM)
CCCCCCCCC(C)(C)OC(=O)c1cnc(Cl)cn1	0.125 (≈ 0.4 µM)	1 (≈ 3.2 µM)	1 (≈ 3.2 µM)	64 (≈ 205 µM)	64 (≈ 205 µM)
C=CCOC(=O)c1cnc(Cl)cn1	1 (≈ 5.04 µM)	< 1	1 (≈ 5.04 µM)	64 (≈ 322 µM)	64 (≈ 322 µM)
CCCCCCCC(C)OC(=O)c1cnc(Cl)cn1 (stereo not given)	1 (≈ 3.51 µM)	< 0.03	0.5 (≈ 1.76 µM)	32 (≈ 112 µM)	32 (≈ 112 µM)
CCCCCCC(C)(CCCCCC)OC(=O)c1cnc(Cl)cn1	0.25 (≈ 0.704 µM)	2 (≈ 5.64 µM)	0.5 (≈ 1.41 µM)	16 (≈ 45.1 µM)	> 64
CCCCCCCCC(C)(CCCC)OC(=O)c1cnc(Cl)cn1 (stereo not given)	16 (≈ 45.1 µM)	16 (≈ 45.1 µM)	16 (≈ 45.1 µM)	> 64	> 64
CCC(C)(CC)OC(=O)c1cnc(Cl)cn1	8 (≈ 33 µM)	2 (≈ 8.24 µM)	8 (≈ 33 µM)	256 (≈ 1050 µM)	> 256
CCCCCCCCC(CC)OC(=O)c1cnc(Cl)cn1 (stereo not given)	0.5 (≈ 1.6 µM)	< 0.03	0.25 (≈ 0.799 µM)	32 (≈ 102 µM)	64 (≈ 205 µM)
CCCCCC(C)OC(=O)c1cnc(Cl)cn1 (stereo not given)	0.06 (≈ 0.234 µM)	< 0.125	0.5 (≈ 1.95 µM)	32 (≈ 125 µM)	32 (≈ 125 µM)
Cc1ccc(C(C)OC(=O)c2cnc(Cl)cn2)cc1 (stereo not given)	1 (≈ 3.61 µM)	1 (≈ 3.61 µM)	1 (≈ 3.61 µM)	16 (≈ 57.8 µM)	256 (≈ 925 µM)
CCCCCCC(C)(CCCCC)OC(=O)c1cnc(Cl)cn1 (stereo not given)	2 (≈ 5.87 µM)	8 (≈ 23.5 µM)	8 (≈ 23.5 µM)	> 64	> 64
CCCCCCCOC(=O)c1cnc(Cl)cn1	0.06 (≈ 0.234 µM)	< 0.03	< 0.03	16 (≈ 62.3 µM)	8 (≈ 31.2 µM)
CCCCCC(CC)OC(=O)c1cnc(C)cn1 (stereo not given)	1 (≈ 3.99 µM)	4 (≈ 16 µM)	0.5 (≈ 2 µM)	64 (≈ 256 µM)	64 (≈ 256 µM)
CC(C)COC(=O)c1cnccn1	< 8	> 64	16 (≈ 88.8 µM)	–	256 (≈ 1420 µM)
CCCCCCCC(C)(CCCCC)OC(=O)c1cnc(Cl)cn1 (stereo not given)	2 (≈ 5.64 µM)	–	4 (≈ 11.3 µM)	> 64	> 64
CCCCCCC(C)OC(=O)c1cnc(Cl)cn1 (stereo not given)	0.06 (≈ 0.222 µM)	< 0.015	0.25 (≈ 0.923 µM)	16 (≈ 59.1 µM)	8 (≈ 29.5 µM)

Compound	MIC [1] [µg/mL]	MIC (Mycobacterium kansasii) [µg/mL]	MIC [2] [µg/mL]	MIC (Mycobacterium avium [3]) [µg/mL]	MIC (Mycobacterium avium [4]) [µg/mL]
CCCOC(=O)c1cnc(C)cn1	2 (≈ 11.1 µM)	8 (≈ 44.4 µM)	4 (≈ 22.2 µM)	> 64	> 64
COC(=O)c1cnc(Cl)cn1	4 (≈ 23.2 µM)	2 (≈ 11.6 µM)	8 (≈ 46.4 µM)	64 (≈ 371 µM)	256 (≈ 1480 µM)
CCCCCCC(C)(C)OC(=O)c1cnc(Cl)cn1	0.25 (≈ 0.878 µM)	1 (≈ 3.51 µM)	4 (≈ 14 µM)	64 (≈ 225 µM)	64 (≈ 225 µM)
CC(C)(C)C(OC(=O)c1cnc(Cl)cn1)c1ccccc1 (stereo not given)	4 (≈ 13.1 µM)	2 (≈ 6.56 µM)	4 (≈ 13.1 µM)	256 (≈ 840 µM)	128 (≈ 420 µM)
CCCOC(=O)c1cnc(Cl)cn1	0.06 (≈ 0.299 µM)	0.25 (≈ 1.25 µM)	< 0.03	16 (≈ 79.8 µM)	16 (≈ 79.8 µM)
CCCCCCCCCCCCCCCOC(=O)c1cnccn1	0.06 (≈ 0.179 µM)	1 (≈ 2.99 µM)	0.12 (≈ 0.359 µM)	8 (≈ 23.9 µM)	32 (≈ 95.7 µM)
CCCCCOC(=O)c1cnc(Cl)cn1	0.06 (≈ 0.262 µM)	< 0.03	0.25 (≈ 1.09 µM)	32 (≈ 140 µM)	32 (≈ 140 µM)
CCCCCCCC(OC(=O)c1cnc(Cl)cn1)C(C)(C)C (stereo not given)	0.5 (≈ 1.53 µM)	0.25 (≈ 0.765 µM)	2 (≈ 6.12 µM)	–	> 256
CCCCCCCCCCCOC(=O)c1cnc(Cl)cn1	0.25 (≈ 0.799 µM)	0.06 (≈ 0.192 µM)	0.5 (≈ 1.6 µM)	8 (≈ 25.6 µM)	16 (≈ 51.1 µM)
CCCCCCCCCOC(=O)c1cnc(Cl)cn1	< 0.03	0.125 (≈ 0.439 µM)	1 (≈ 3.51 µM)	16 (≈ 56.2 µM)	32 (≈ 112 µM)
COC(=O)c1cnccn1	< 8	> 64	16 (≈ 116 µM)	> 256	–
O=C(Oc1c(Br)cc(Br)cc1Br)c1cnccn1	32 (≈ 73.2 µM)	64 (≈ 146 µM)	32 (≈ 73.2 µM)	128 (≈ 293 µM)	128 (≈ 293 µM)
CCCCCCOC(=O)c1cnc(Cl)cn1	0.125 (≈ 0.515 µM)	0.015 (≈ 0.0618 µM)	0.125 (≈ 0.515 µM)	16 (≈ 65.9 µM)	32 (≈ 132 µM)
CCCCCCCCOC(=O)c1cnc(Cl)cn1	0.06 (≈ 0.222 µM)	< 0.03	< 0.03	16 (≈ 59.1 µM)	16 (≈ 59.1 µM)
COC(=O)c1cnc(F)cn1	4 (≈ 25.6 µM)	8 (≈ 51.2 µM)	8 (≈ 51.2 µM)	64 (≈ 410 µM)	64 (≈ 410 µM)
CCCCCC(CC)OC(=O)c1cnc(Cl)cn1 (stereo not given)	0.25 (≈ 0.923 µM)	0.125 (≈ 0.462 µM)	1 (≈ 3.69 µM)	256 (≈ 945 µM)	> 256
CC(C)COC(=O)c1cnc(Cl)cn1	2 (≈ 9.32 µM)	< 1	0.25 (≈ 1.16 µM)	64 (≈ 298 µM)	64 (≈ 298 µM)
CCCCCCC(C)OC(=O)c1cnc(F)cn1 (stereo not given)	2 (≈ 7.86 µM)	< 0.03	4 (≈ 15.7 µM)	64 (≈ 252 µM)	32 (≈ 126 µM)
CCCCCCCCCC(C)OC(=O)c1cnc(Cl)cn1 (stereo not given)	0.25 (≈ 0.799 µM)	0.25 (≈ 0.799 µM)	0.125 (≈ 0.4 µM)	16 (≈ 51.1 µM)	16 (≈ 51.1 µM)
O=C(OC(c1ccccc1)c1ccccc1)c1cnc(Cl)cn1	16 (≈ 49.3 µM)	8 (≈ 24.6 µM)	16 (≈ 49.3 µM)	> 64	> 64

Compound	MIC [1] [µg/mL]	MIC (Mycobacterium kansasii) [µg/mL]	MIC [2] [µg/mL]	MIC (Mycobacterium avium [3]) [µg/mL]	MIC (Mycobacterium avium [4]) [µg/mL]
CCCCCCCCCCC(OC(=O)c1cnc(Cl)cn1)C(C)(C)C (stereo not given)	16 (≈ 43.4 µM)	4 (≈ 10.8 µM)	8 (≈ 21.7 µM)	256 (≈ 694 µM)	> 256
CCCCCCCC(C)(CCCC)OC(=O)c1cnc(Cl)cn1 (stereo not given)	4 (≈ 11.7 µM)	16 (≈ 46.9 µM)	8 (≈ 23.5 µM)	> 256	> 256
O=C(OCCc1ccccc1)c1cnc(Cl)cn1	1 (≈ 3.81 µM)	0.25 (≈ 0.952 µM)	1 (≈ 3.81 µM)	8 (≈ 30.5 µM)	32 (≈ 122 µM)
O=C(OCc1ccccc1)c1cnc(Cl)cn1	1 (≈ 4.02 µM)	1 (≈ 4.02 µM)	0.5 (≈ 2.01 µM)	4 (≈ 16.1 µM)	8 (≈ 32.2 µM)
CCCCCCOC(=O)c1cnc(F)cn1	–	8 (≈ 35.4 µM)	4 (≈ 17.7 µM)	64 (≈ 283 µM)	64 (≈ 283 µM)
CCCCCC(C)(CCCCC)OC(=O)c1cnc(Cl)cn1	8 (≈ 24.5 µM)	8 (≈ 24.5 µM)	8 (≈ 24.5 µM)	64 (≈ 196 µM)	64 (≈ 196 µM)
CCOC(=O)c1cnc(Cl)cn1	1 (≈ 5.36 µM)	2 (≈ 10.7 µM)	2 (≈ 10.7 µM)	128 (≈ 686 µM)	128 (≈ 686 µM)
CCCCCCCCCOC(=O)c1cnc(C)cn1	1 (≈ 3.78 µM)	2 (≈ 7.57 µM)	1 (≈ 3.78 µM)	32 (≈ 121 µM)	64 (≈ 242 µM)
CCCCCCCC(OC(=O)c1cnc(Cl)cn1)C(C)C (stereo not given)	0.5 (≈ 1.6 µM)	0.25 (≈ 0.799 µM)	2 (≈ 6.39 µM)	256 (≈ 818 µM)	> 256
O=C(Oc1cccc2ccccc12)c1cnccn1	8 (≈ 32 µM)	> 16	–	64 (≈ 256 µM)	128 (≈ 511 µM)
CCCCCCCCC(C)OC(=O)c1cnc(Cl)cn1 (stereo not given)	0.06 (≈ 0.201 µM)	< 0.12	0.5 (≈ 1.67 µM)	32 (≈ 107 µM)	32 (≈ 107 µM)
CCCCCC(C)(CCCC)OC(=O)c1cnc(Cl)cn1 (stereo not given)	4 (≈ 12.8 µM)	16 (≈ 51.1 µM)	8 (≈ 25.6 µM)	256 (≈ 818 µM)	256 (≈ 818 µM)
O=C(OCc1ccccc1)c1cnccn1	< 1	1 (≈ 4.67 µM)	1 (≈ 4.67 µM)	64 (≈ 299 µM)	64 (≈ 299 µM)
O=C(OCc1ccc(Br)cc1)c1cnc(Cl)cn1	1 (≈ 3.05 µM)	0.125 (≈ 0.382 µM)	1 (≈ 3.05 µM)	64 (≈ 195 µM)	32 (≈ 97.7 µM)
CCCCCCCCCCCC(C)OC(=O)c1cnc(Cl)cn1 (stereo not given)	2 (≈ 5.87 µM)	0.06 (≈ 0.176 µM)	0.5 (≈ 1.47 µM)	32 (≈ 93.9 µM)	256 (≈ 751 µM)
Cc1cc(C(C)(C)C)c(OC(=O)c2cnccn2)c(C(C)(C)C)c1	128 (≈ 392 µM)	> 16	–	> 1020	> 1020
CCCCCCCOC(=O)c1cnc(C)cn1	0.5 (≈ 2.12 µM)	4 (≈ 16.9 µM)	0.25 (≈ 1.06 µM)	32 (≈ 135 µM)	32 (≈ 135 µM)
CCCCCCC(C)(CCCC)OC(=O)c1cnc(Cl)cn1 (stereo not given)	4 (≈ 12.2 µM)	4 (≈ 12.2 µM)	8 (≈ 24.5 µM)	–	> 256
CC(C)(OC(=O)c1cnc(Cl)cn1)c1ccccc1	16 (≈ 57.8 µM)	16 (≈ 57.8 µM)	16 (≈ 57.8 µM)	–	–
